ChEMBL document CHEMBL1131131, “Structure-based design of beta-lactamase inhibitors. 2. Synthesis and evaluation of bridged sulfactams and oxamazins” (J Med Chem, 1998)
In brackets after ≈: the same amount, converted by molar mass.

Experiments:
[1] = system: Escherichia coli; test: Minimum inhibitory concentration against the strains of Escherichia coli that produce the beta-lactamases; format: functional
Summary of the method: (§1)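 Agar dilution on Mueller-Hinton agar with twofold serial dilutions of the compound or combination. About 10⁴ organisms were spotted with a multipoint inoculator. Plates were incubated for 18 h at 35 °C. MIC was taken as the lowest concentration preventing visible growth.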

[2] = system: Pseudomonas aeruginosa; test: Minimum inhibitory concentration against the strains of Pseudomonas aeruginosa that produce the beta-lactamases; format: functional; summary of the method: as §1
[3] = system: Citrobacter freundii; test: Minimum inhibitory concentration against the strain Citrobacter freundii 1982 that produce the beta-lactamases; format: functional; summary of the method: as §1
[4] = Kinetic parameter was determined

NC(=O)c1ccc(NC(=O)N2CCC3C2C(=O)N3OS(=O)(=O)[O-])cc1.[Na+] (stereo not given)
MIC [1]: 8 µg/mL
MIC [2]: 128 µg/mL
MIC [3]: 1 µg/mL

CC(C)(C)OC(=O)N1CCC2C1C(=O)N2OCC(=O)OCc1ccccc1 (stereo not given)
MIC [1]: > 16 µg/mL
MIC [2]: > 16 µg/mL
MIC [3]: > 16 µg/mL

CC(C)(C)OC(=O)N1CCC2C1C(=O)N2OS(=O)(=O)[O-].[Na+] (stereo not given)
MIC [1]: 4 µg/mL
MIC [2]: 32 µg/mL
MIC [3]: 4 µg/mL
Koff [4]: 0.12 s⁻¹
Kon [4]: 20 s⁻¹
Ks [4]: 600 µM

NC(=O)c1ccc(NC(=O)N2CC[C@@H]3[C@H]2C(=O)N3S(=O)(=O)O)cc1
MIC [1]: 16 µg/mL (≈ 45.2 µM)
MIC [2]: 4 µg/mL (≈ 11.3 µM)
MIC [3]: 0.25 µg/mL (≈ 0.706 µM)

CC(C)(C)OC(=O)N1CC[C@@H]2[C@H]1C(=O)N2S(=O)(=O)O
MIC [1]: 16 µg/mL (≈ 54.7 µM)
MIC [2]: 8 µg/mL (≈ 27.4 µM)
Koff [4]: < 8e-07 s⁻¹
Kon [4]: 12.5 s⁻¹
Ks [4]: 127 µM
